Results reported in ChEMBL document CHEMBL4842335, “Discovery of penipanoid C-inspired 2-(3,4,5-trimethoxybenzoyl)quinazolin-4(3H)-one derivatives as potential anticancer agents by inhibiting cell proliferation and inducing apoptosis in hepatocellular carcinoma cells” (Eur J Med Chem, 2021).
Counter-ions that a name gives are not always drawn.

Legend:
HepG2 [1] = experiment: Cytotoxicity against human HepG2 cells assessed as inhibition of proliferation incubated for 72 hrs by MTT assay; format: functional, cell-based; conditions: HepG2, 72 h
In short: (§1)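 Cells plated at 3×10³/well, grown overnight in DMEM + 10% FBS, then exposed to compounds (DMSO stocks; 0.1% DMSO negative control) for 72 h at 37 °C. MTT (5 mg/mL in PBS, added at 10%) for 4 h, formazan dissolved in DMSO, A570 read. Inhibition = (Ac−As)/(Ac−Ab)×100; IC50 by calculator; ≥3 independent repeats.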

A549 = experiment: Cytotoxicity against human A549 cells assessed as inhibition of proliferation incubated for 72 hrs by MTT assay; format: functional, cell-based; conditions: A549, 72 h; in short: as §1
HepG2 [2] = experiment: Cytotoxicity against human HepG2 cells assessed as inhibition rate at 2.5 uM incubated for 72 hrs by MTT assay relative to control; format: functional
In short: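 HepG2 exposed to each compound at 2.5 µM-range single concentration for 72 h at 37 °C after overnight attachment in DMEM + 10% FBS; 0.1% DMSO control. MTT 4 h, DMSO solubilisation, A570; inhibition rate = (Ac−As)/(Ac−Ab)×100.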

U-251 = experiment: Cytotoxicity against human U251 cells assessed as inhibition of proliferation incubated for 72 hrs by MTT assay; format: functional, cell-based; conditions: U-251, 72 h; in short: as §1
Bel-7402 = experiment: Cytotoxicity against human Bel-7402 cells assessed as inhibition of proliferation incubated for 72 hrs by MTT assay; format: functional, cell-based; conditions: Bel-7402, 72 h; in short: as §1

| Compound | IC50 (HepG2 [1]) [µM] | IC50 (A549) [µM] | inhibition at 2.5 µM (HepG2 [2]) [%] | IC50 (U-251) [µM] | IC50 (Bel-7402) [µM] |
| --- | --- | --- | --- | --- | --- |
| O=C(c1ccc(O)cc1)c1nc2ccccc2c(=O)[nH]1 [PENIPANOID C] | > 50 | – | – | – | – |
| CCOc1nc(C(=O)c2cc(OC)c(OC)c(OC)c2)nc2ccccc12 | 15.6 | > 100 | 32 | 10.6 | 8.29 |
| COc1cc(C(=O)c2nc3cccc(Br)c3c(=O)[nH]2)cc(OC)c1OC | – | – | 5.1 | – | – |
| COc1cc(C(=O)c2nc3ccccc3c(=O)n2Cc2nnc(-c3ccc(F)cc3)o2)cc(OC)c1OC | 7.07 | 7.66 | 26.3 | 27.5 | 4.86 |
| COc1cc(C(=O)c2nc3ccccc3c(=O)n2Cc2nnc(-c3ccco3)o2)cc(OC)c1OC | 7.51 | 4.62 | 34.4 | 15.9 | 8.15 |
| COc1cc(C(=O)c2nc3ccccc3c(=O)n2Cc2nnc(-c3ccc(Cl)cc3)o2)cc(OC)c1OC | – | – | 2.3 | – | – |
| COc1cc(C(=O)c2nc3ccc(Br)cc3c(=O)[nH]2)cc(OC)c1OC | – | – | 3.4 | – | – |
| COc1cc(C(=O)c2nc3c(F)cccc3c(=O)[nH]2)cc(OC)c1OC | – | – | 6.8 | – | – |
| O=C(c1ccc(F)cc1)c1nc2ccccc2c(=O)[nH]1 | > 50 | – | – | – | – |
| COc1cccc2c1C(=O)c1c(O)c3c(c(O)c1C2=O)C[C@@](O)(C(=O)CO)C[C@@H]3O[C@H]1C[C@H](N)[C@H](O)[C@H](C)O1 [DOXORUBICIN HYDROCHLORIDE] | 2.21 | – | – | 0.157 | 1.28 |
| COc1cc(C(=O)c2nc3c(Cl)cccc3c(=O)[nH]2)cc(OC)c1OC | – | – | 9.2 | – | – |
| O=C(c1ccc(Cl)cc1)c1nc2ccccc2c(=O)[nH]1 | > 50 | – | – | – | – |
| COc1cc(C(=O)c2nc3ccc(F)cc3c(=O)[nH]2)cc(OC)c1OC | – | – | 5.1 | – | – |
| COc1cc(C(=O)c2nc3ccc(Cl)cc3c(=O)[nH]2)cc(OC)c1OC | – | – | 3.4 | – | – |
| O=C(c1nc2ccccc2c(=O)[nH]1)c1ccccc1OC(F)(F)F | > 50 | – | – | – | – |
| O=C(c1ccc(C(F)(F)F)cc1)c1nc2ccccc2c(=O)[nH]1 | > 50 | – | – | – | – |
| COc1cc(C(=O)c2nc3ccccc3c(=O)n2C)cc(OC)c1OC | 8.19 | 20.3 | 17.4 | > 100 | 6.34 |
| COc1ccc2nc(C(=O)c3cc(OC)c(OC)c(OC)c3)[nH]c(=O)c2c1 | – | – | 4.2 | – | – |
| COc1ccc(C(=O)c2nc3ccccc3c(=O)[nH]2)cc1 | > 50 | – | – | – | – |
| COc1cc(C(=O)c2nc3ccccc3c(=O)n2Cc2nnc(-c3ccc(C)cc3)o2)cc(OC)c1OC | 10.5 | 47.1 | 12.6 | 27 | 8.88 |

| Compound | IC50 (HepG2 [1]) [µM] | IC50 (A549) [µM] | inhibition at 2.5 µM (HepG2 [2]) [%] | IC50 (U-251) [µM] | IC50 (Bel-7402) [µM] |
| --- | --- | --- | --- | --- | --- |
| COc1cc(C(=O)c2nc3c(Br)cccc3c(=O)[nH]2)cc(OC)c1OC | – | – | 1.3 | – | – |
| COc1ccc2c(=O)[nH]c(C(=O)c3cc(OC)c(OC)c(OC)c3)nc2c1 | 10.6 | 12.7 | 43.4 | 13.7 | 4.13 |
| C=CCn1c(C(=O)c2cc(OC)c(OC)c(OC)c2)nc2ccccc2c1=O | 14.1 | 10.5 | 21 | 13 | 10.7 |
| COc1cc(C(=O)c2nc(OC(C)C)c3ccccc3n2)cc(OC)c1OC | 7.45 | 7.27 | 10.8 | > 100 | 4.91 |
| COc1cc(C(=O)c2nc3cc(Cl)ccc3c(=O)[nH]2)cc(OC)c1OC | – | – | 8.2 | – | – |
| COc1cc(C(=O)c2nc(Cl)c3ccccc3n2)cc(OC)c1OC | 10.9 | 7.09 | 18.4 | > 100 | 6.88 |
| COc1cc(C(=O)c2nc3cc(Br)ccc3c(=O)[nH]2)cc(OC)c1OC | 7.45 | 7.27 | 17.6 | > 100 | 4.91 |
| COc1cc(C(=O)c2nc3cccc(F)c3c(=O)[nH]2)cc(OC)c1OC | – | – | 9.4 | – | – |
| COc1cc(C(=O)c2nc3c(OC)cccc3c(=O)[nH]2)cc(OC)c1OC | – | – | 8.1 | – | – |
| COc1cc(C(=O)c2nc3cc(F)c(F)cc3c(=O)[nH]2)cc(OC)c1OC | – | – | 1.2 | – | – |
| COc1cc(C(=O)c2nc3cc([N+](=O)[O-])ccc3c(=O)[nH]2)cc(OC)c1OC | – | – | 6.9 | – | – |
| COc1cc(C(=O)c2nc3cc(F)ccc3c(=O)[nH]2)cc(OC)c1OC | – | – | 9.7 | – | – |
| COc1cc(C(=O)c2nc3cccc(OC)c3c(=O)[nH]2)cc(OC)c1OC | 9.15 | 15.4 | 10.2 | 19.2 | 7.1 |
| O=C(c1nc2ccccc2c(=O)[nH]1)c1ccccc1C(F)(F)F | > 50 | – | – | – | – |
| C#CCn1c(C(=O)c2cc(OC)c(OC)c(OC)c2)nc2ccccc2c1=O | 4.97 | 7.66 | 54.7 | 12.8 | 5.4 |
| O=C(c1ccc(OC(F)(F)F)cc1)c1nc2ccccc2c(=O)[nH]1 | > 50 | – | – | – | – |
| COc1cc(C(=O)c2nc3ccc([N+](=O)[O-])cc3c(=O)[nH]2)cc(OC)c1OC | – | – | 8.8 | – | – |
| COc1ccccc1C(=O)c1nc2ccccc2c(=O)[nH]1 | > 50 | – | – | – | – |
| COc1cc2nc(C(=O)c3cc(OC)c(OC)c(OC)c3)[nH]c(=O)c2cc1OC | – | – | 5.1 | – | – |
| COc1cc(C(=O)c2nc3cccc(Cl)c3c(=O)[nH]2)cc(OC)c1OC | – | – | 3.7 | – | – |
